Measured values taken from ChEMBL document CHEMBL1150350, “Evaluation of the amino acid binding site of Mycobacterium tuberculosis glutamine synthetase for drug discovery” (Bioorg Med Chem, 2008).
Activity calls are given as the source filed them. The rule behind the calls is not given here.

Experiments:
[1] = Inhibition of sheep brain glutamine synthetase by transferase assay; set-up: species or system Ovis aries
[2] = tested on: Mycobacterium tuberculosis; conditions: at 1 mM
Glutamine synthetase [3] = biological target: T1, Glutamine synthetase (Glycine max, UniProt Q43760); test: Inhibition of soybean glutamine synthetase by transferase assay
T1 sequence (Q43760 whole entry): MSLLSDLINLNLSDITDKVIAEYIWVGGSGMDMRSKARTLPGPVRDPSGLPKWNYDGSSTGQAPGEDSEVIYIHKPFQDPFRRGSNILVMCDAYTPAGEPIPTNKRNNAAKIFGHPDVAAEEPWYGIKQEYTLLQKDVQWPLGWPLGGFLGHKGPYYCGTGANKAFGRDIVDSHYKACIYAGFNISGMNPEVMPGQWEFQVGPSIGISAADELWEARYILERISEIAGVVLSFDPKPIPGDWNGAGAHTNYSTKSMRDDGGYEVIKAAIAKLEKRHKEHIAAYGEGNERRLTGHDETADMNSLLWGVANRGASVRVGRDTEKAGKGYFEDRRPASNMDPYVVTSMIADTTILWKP

[4] = tested on: Mycobacterium tuberculosis; test: Inhibition of Mycobacterium tuberculosis glutamine synthetase at 0.90 mM in water
In short: (§1)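 Unadenylylated MtGS from an E. coli expression strain, 7 nM subunit, in 50 mM HEPES-HCl pH 7.5 with 25 mM MgCl2, 1 mM ATP and 30 mM NH4Cl. Compound (water stock) was preincubated 20 min at RT, then 10 mM L-glutamate was added and the reaction run 60 min at RT. Released Pi was read at A635 minus a no-GS/no-ATP background. Triplicate; % of uninhibited; t-test, p<0.1.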

[5] = tested on: Mycobacterium tuberculosis; test: Activation of Mycobacterium tuberculosis glutamine synthetase at 1 mM in water; in short: as §1
[6] = tested on: Mycobacterium tuberculosis; test: Inhibition of Mycobacterium tuberculosis glutamine synthetase at 0.75 mM in DMSO
In short: (§2)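 Compound from a DMSO stock (2% v/v DMSO final) was preincubated 20 min at RT with unadenylylated MtGS (7 nM subunit) in 50 mM HEPES-HCl pH 7.5, 25 mM MgCl2, 1 mM ATP and 30 mM NH4Cl. Started with 10 mM L-glutamate, 60 min at RT. Phosphate read at 635 nm, corrected by a compound-background plate lacking GS and ATP. Triplicate, % vs uninhibited enzyme.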

[7] = tested on: Mycobacterium tuberculosis; test: Inhibition of Mycobacterium tuberculosis glutamine synthetase at 0.20 mM in water; in short: as §1
[8] = Inhibition of Escherichia coli glutamine synthetase by transferase assay
Escherichia coli = test: Inhibition of Escherichia coli glutamine synthetase at 1.1 mM
Ovis aries [9] = organism: Ovis aries; test: Inhibition of sheep brain glutamine synthetase at 25 mM
[10] = tested on: Mycobacterium tuberculosis; test: Inhibition of Mycobacterium tuberculosis glutamine synthetase at 0.93 mM in water; in short: as §1
[11] = Inhibition of Mycobacterium tuberculosis glutamine synthetase by transferase assay
[12] = tested on: Mycobacterium tuberculosis; test: Inhibition of Mycobacterium tuberculosis glutamine synthetase at 1 mM in DMSO; in short: as §2
Ovis aries [13] = organism: Ovis aries; test: Inhibition of sheep brain glutamine synthetase at 0.5 mM by transferase assay
[14] = biological target: T2, Glutamine synthetase (Glycine max) (UniProt Q43760); test: Inhibition of soybean glutamine synthetase at 0.5 mM by transferase assay
T2 sequence (whole entry): T1 sequence (Q43760 whole entry)

Glutamine synthetase [15] = biological target: T3, Glutamine synthetase (Salmonella typhimurium (strain LT2 / SGSC1412 / ATCC 700720), UniProt P0A1P6); test: Inhibition of Salmonella Typhimurium glutamine synthetase by transferase assay; set-up: species or system Salmonella enterica subsp. enterica serovar Typhimurium
T3 sequence (P0A1P6 whole entry): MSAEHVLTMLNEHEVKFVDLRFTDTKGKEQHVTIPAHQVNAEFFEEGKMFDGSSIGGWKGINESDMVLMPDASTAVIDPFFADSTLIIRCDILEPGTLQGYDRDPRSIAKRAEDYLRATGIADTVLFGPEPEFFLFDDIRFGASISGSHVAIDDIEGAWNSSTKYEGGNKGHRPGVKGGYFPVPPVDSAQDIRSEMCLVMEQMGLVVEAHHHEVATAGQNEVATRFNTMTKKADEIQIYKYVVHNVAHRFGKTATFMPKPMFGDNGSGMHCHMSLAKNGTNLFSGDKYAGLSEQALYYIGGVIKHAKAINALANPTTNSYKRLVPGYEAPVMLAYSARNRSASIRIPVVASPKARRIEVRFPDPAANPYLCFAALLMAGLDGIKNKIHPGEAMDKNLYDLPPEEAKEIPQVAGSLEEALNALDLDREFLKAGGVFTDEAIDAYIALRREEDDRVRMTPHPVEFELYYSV

[16] = tested on: Mycobacterium tuberculosis; test: Activation of Mycobacterium tuberculosis glutamine synthetase at 0.50 mM in water; in short: as §1
[17] = tested on: Mycobacterium tuberculosis; test: Inhibition of Mycobacterium tuberculosis glutamine synthetase at 0.50 mM in water; in short: as §1

## N[C@@H](CCNO)C(=O)O
[1]
  Ki: 7 µM
[2]
  inhibition: 26%
Glutamine synthetase [3]
  Ki: 21 µM

## O=C(O)CNc1ccc(O)c(S(=O)(=O)O)c1
[2]
  inhibition: 48%

## CSc1cccc(NCC(=O)O)c1
[4]
  Activity: inactive

## NS(=O)(=O)c1cccc(N[C@@H](CO)C(=O)O)c1
[5]
  Activity: Active

## N[C@@H](CCCP(=O)(O)O)C(=O)O
[6]
  Activity: inactive

## NC(Cc1ccccc1CP(=O)(O)O)C(=O)O (centres undefined)
[7]
  Activity: inactive

## N[C@@H](CCP(=O)(O)O)C(=O)O
[8]
  Ki: 54 µM
Escherichia coli
  inhibition: 61%

## O=C(O)CNc1cccc(C(=O)O)c1
[5]
  Activity: Active

## C[S+]([O-])CC[C@H](N)C(=O)O (some centres undefined)
Ovis aries [9]
  inhibition: 11%

## O=C(O)c1cccc(N[C@H](CO)C(=O)O)c1
[5]
  Activity: Active

## C[S+]([O-])c1cccc(NCC(=O)O)c1 (centres undefined)
[2]
  inhibition: 30%

## O=C(O)c1cccc(N[C@@H](CO)C(=O)O)c1
[5]
  Activity: Active

## NC(Cc1ccc(CP(=O)(O)O)cc1)C(=O)O (centres undefined)
[10]
  Activity: inactive

## CCOP(=O)(OCC)c1cccc(N[C@@H](CO)C(=O)O)c1
[5]
  Activity: Active

## CP(=O)(O)CCC(N)C(=O)O (racemic) [GLUFOSINATE]
[11]
  IC50: 1.9 µM

## CCOP(=O)(OCC)c1cccc(NCC(=O)O)c1
[12]
  inhibition: 42%

## NS(=O)(=O)c1cccc(N[C@H](CO)C(=O)O)c1
[2]
  inhibition: 33%

## CS(=O)(=O)CC[C@H](N)C(=O)O
[2]
  inhibition: 33%
Ovis aries [9]
  inhibition: 67%

## O=C(O)c1cccc(NC(=O)c2nc[nH]n2)c1
[12]
  inhibition: 26%

## CCOP(=O)(OCC)c1cccc(N[C@H](CO)C(=O)O)c1
[5]
  Activity: Active

## NC[C@H](O)CC[C@H](N)C(=O)O
Ovis aries [13]
  inhibition: 22%
[2]
  inhibition: 58%
[11]
  IC50: 610 µM
[14]
  inhibition: 21%
Glutamine synthetase [15]
  Ki: 40 µM
[12]
  inhibition: 56%

## CSc1cccc(N[C@@H](CO)C(=O)O)c1
[16]
  Activity: Active

## C[S+]([O-])c1cccc(N[C@@H](CO)C(=O)O)c1 (some centres undefined)
[2]
  inhibition: 13%

## CSc1cccc(N[C@H](CO)C(=O)O)c1
[17]
  Activity: inactive

## NS(=O)(=O)c1ccc2[nH]c(=O)[nH]c2c1
[12]
  inhibition: 24%
